Reference: publication PMC6980694 (European journal of medicinal chemistry, 2019)

What was measured:
[1] = test system: Zika virus (PRVABC59 strain); assay type: cell-based; conditions: for anti-Zika activity (in words): PRVABC59 strain, MOI 1, SNB-19 cells 24 h, titer in Vero cells 48 h
Outline: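 SNB-19 cells, pretreated 1 h with graded compound concentrations (0.1% DMSO final), then infected with C6/36-derived ZIKV at MOI 1. Supernatants were harvested 24 h post-infection and focus-titered on confluent Vero cells: 2 h inoculation, methylcellulose overlay for 48 h, 4G2 antibody with HRP/DAB staining, foci counted.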

[2] = Cytotoxicity to Vero cells; assay type: cell-based; conditions: monkey, Vero kidney cells

Row | Structure (SMILES) | anti-Zika activity (in words) [1] | CC50 at 48 h [2] [µM] | also measured
1 | C=C1CC[C@@H]2[C@](C)(CO)[C@H](O)CC[C@@]2(C)[C@@H]1C/C=C1/C(=O)OC[C@@H]1Oc1ccnc2ccccc12 [Compound 6] | inactive | – | –
2 | C=C1CC[C@@H]2[C@](C)(CO)[C@H](O)CC[C@@]2(C)[C@@H]1C/C=C1/C(=O)OC[C@H]1Oc1c(Cl)cc(Cl)c2cccnc12 [Compound 16b, (14α)-(Quinolyl-5’,7’-dichloro-8’-oxy)andrographolide] | – | 58.6 | –
3 | C=C1CC[C@@H]2[C@](C)(CO)[C@H](O)CC[C@@]2(C)[C@@H]1C/C=C1/C(=O)OC[C@@H]1Oc1cccc2cccnc12 [Compound 3] | – | – | safety/selectivity index (SI) ([1]; cell line not specified, CC50 in SNB-19 and Vero vs EC50): > 16
4 | C=C1CC[C@@H]2[C@]3(C)COC(C)(C)O[C@@H]3CC[C@@]2(C)[C@@H]1C/C=C1/C(=O)OC[C@H]1Oc1c(Cl)cc(Cl)c2cccnc12 [Compound 15b, (14α)-(Quinolyl-5’,7’-dichloro-8’-oxy)-3,19-acetonylidene andrographolide] | do not show anti-Zika activity | – | –
5 | C=C1CC[C@@H]2[C@]3(C)COC(C)(C)O[C@@H]3CC[C@@]2(C)[C@@H]1C/C=C1/C(=O)OC[C@@H]1Oc1c(Cl)cc(Cl)c2cccnc12 [Compound 15a, (14β)-(Quinolyl-5’,7’-dichloro-8’-oxy)-3,19-acetonylidene andrographolide] | do not show anti-Zika activity | – | –
6 | C=C1CC[C@@H]2[C@](C)(CO)[C@H](O)CC[C@@]2(C)[C@@H]1C/C=C1/C(=O)OC[C@H]1Oc1ccnc2ccccc12 [Compound 7] | – | 22.3 | –
